PubChem BioAssay
Activity calls are given as the source filed them. Cut-off read from the data, not from the text of the source, unless noted: active = inhibition above about 31%; inactive = the rest.

Experiments:
[1] = HUVEC growth inhibition – cell-based, human, primary screen (AID 575;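 active = viability at or below 30% in both replicate assays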;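 note: 100% = median of untreated cell wells with 0.1% DMSO on each plate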); details: HUVEC proliferation, CellTiter-Glo luminescence, 72 h; at 10 µM; stronger effect = lower value
Procedure, shortened: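 System – primary HUVEC, no more than 12 passages · Medium – Low-serum (2% FBS) EBM, supplemented · Times – 72 h exposure, 37 °C, 5% CO2, 30 min RT equilibration · Measured by – luminescent ATP assay · Read-out – % viability relative to median vehicle-well signal on each plate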

[2] = growth inhibitors of H69AR lung tumor, primary screen, human, duplicate replicates (AID 580;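 active = viability at or under a set limit in both replicates, limit being median viability minus 3 SD, cut at about 48% in these data, passing the limit was not always enough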;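 note: 100% = mean luminescence of untreated wells and 0% = no signal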); details: H69AR lung tumor cells viability, ATP luminescence, 72 h; at 10 µM; stronger effect = lower value
[3] = reversal of MRP1-mediated doxorubicin resistance, pilot screen, H69AR cells, doxorubicin co-treatment (AID 601;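 active = viability loss from added drug above about 55%, and viability with drug at most 40%, in both replicates, limit read from the data, passing the limit was not always enough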); details: CellTiter-Glo, 72 h, at 10 µM; for differential viability (reversal): stronger effect = higher value
[4] = 384-well plate pilot, post-Golgi transport modulator project, inhibition of yeast transport mutant growth (AID 636); details: absorbance 615 nm, about 18 h, stronger effect = higher value
[5] = growth suppression of yeast trafficking mutant, preliminary HTS, modulators of trafficking downstream of Golgi apparatus project, 1536-format plate, OD 615 nm (AID 637; in the data active = inhibition above about 30%); details: yeast transport mutant growth, absorbance 615 nm, 18 h; stronger effect = higher value
[6] = H69AR cells + 2 uM doxorubicin, measured here: viability with 2 uM doxorubicin, stronger effect = lower value
[7] = H69AR cells, compound alone cytotoxicity

Compound	viability [1]	viability [2]	differential viability (reversal) ([3]; H69AR cells + 2 uM doxorubicin)	viability [3, 6] [%]	viability [3, 7] [%]	inhibition [4]	inhibition [5]
O=C(Nc1ccc(S(=O)(=O)Nc2ccc(Cl)cc2)cc1)C1CCCO1 (configuration not stated)	62% (inactive)	90.2% (inactive)	0.92% (inactive)	89.3	90.2	-6% (inactive)	-5.4% (inactive)
CCCn1cc(C(CC(=O)O)C(=O)O)c2ccccc21 (configuration not stated)	92.8% (inactive)	89.1% (inactive)	-3.86% (inactive)	93	89.1	-7.33% (inactive)	5.24% (inactive)
CCCn1c(SCC(=O)Nc2ccccc2C(=O)OCC)nc2c1c(=O)n(C)c(=O)n2C	102% (inactive)	95.7% (inactive)	2.55% (inactive)	93.1	95.7	-8% (inactive)	-3.02% (inactive)
O=C(CN1c2cccc3cccc(c23)S1(=O)=O)N1CCOCC1	105% (inactive)	92.5% (inactive)	-0.865% (inactive)	93.4	92.5	-3.2% (inactive)	0.16% (inactive)
COC(=O)c1[nH]c2ccc(C)cc2c1NC(=O)CN1CCCc2ccccc21	48.2% (inactive)	67.6% (inactive)	-15.6% (inactive)	83.2	67.6	-5.73% (inactive)	0.79% (inactive)
CCOc1ccc(NC(=O)c2ccncc2)cc1	112% (inactive)	99.9% (inactive)	11.4% (inactive)	88.5	99.9	-2.89% (inactive)	-0.63% (inactive)
Cc1nc(NC2=NCN(CCc3ccccc3)CN2)nc2c(C)cccc12	81.9% (inactive)	78% (inactive)	-15.7% (inactive)	93.7	78	-3.82% (inactive)	4.76% (inactive)
O=c1nc(N2CCCC2)nc(Nc2ccccc2)[nH]1	100% (inactive)	83.7% (inactive)	-3.31% (inactive)	87	83.7	-2.47% (inactive)	-4.92% (inactive)
CC(=O)Nc1cccc(NC(=O)CSc2nnnn2C)c1	115% (inactive)	106% (inactive)	10.2% (inactive)	95.9	106	-5.39% (inactive)	0.95% (inactive)
COc1ccc(OC)c(N2Cc3cc(C)c(C)cc3C2)c1	114% (inactive)	95.3% (inactive)	6.88% (inactive)	88.4	95.3	-6.97% (inactive)	4.44% (inactive)
COc1ccc(N2CCN(C(=O)CSc3ncnc4c3cnn4-c3ccccc3C)CC2)cc1	55.5% (inactive)	68.6% (inactive)	-7.28% (inactive)	75.8	68.6	0.53% (inactive)	16% (inactive)
CCN(CC)CCN1C(=O)C(O)=C(C(=O)c2cccs2)C1c1ccc(C)o1 (configuration not stated)	98.7% (inactive)	98.6% (inactive)	5.08% (inactive)	93.6	98.6	-4.13% (inactive)	-1.11% (inactive)
CCc1cc2c(NCCC(=O)O)nc(C)nc2s1	89.2% (inactive)	75.5% (inactive)	-12.1% (inactive)	87.6	75.5	0.65% (inactive)	13.3% (inactive)
CCOc1ccccc1Nc1nc2ccccc2[nH]1	92.7% (inactive)	94.2% (inactive)	1.97% (inactive)	92.3	94.2	0.91% (inactive)	-6.03% (inactive)
C=CCn1c(=S)[nH]c2nc3c(cc2c1=O)COC(C)(C)C3	90% (inactive)	77.8% (inactive)	5.84% (inactive)	72	77.8	-5.06% (inactive)	2.86% (inactive)
Cc1ccc(Nc2cc(C)nc3nnnn23)cc1	78.5% (inactive)	93.4% (inactive)	8.3% (inactive)	85.1	93.4	-5.06% (inactive)	-2.06% (inactive)
c1ccc(-c2noc(-c3cccnc3)n2)nc1	84.8% (inactive)	72.1% (inactive)	4.56% (inactive)	67.5	72.1	-3.77% (inactive)	6.67% (inactive)
N#Cc1c(-c2ccccc2)nc(N2CCCCCC2)[nH]c1=O	91.5% (inactive)	88.2% (inactive)	-3.53% (inactive)	91.7	88.2	-4.8% (inactive)	-3.02% (inactive)
CN(C)CCNC(=O)c1ccc(COCC(F)(F)F)cc1	104% (inactive)	84.6% (inactive)	1.1% (inactive)	83.5	84.6	-7.07% (inactive)	-3.65% (inactive)
O=C(c1ccncc1)N1CCN(C(=O)c2cccs2)CC1	103% (inactive)	94.6% (inactive)	5.42% (inactive)	89.1	94.6	-1.73% (inactive)	-2.38% (inactive)
CC(C)C(c1nnnn1C1CCCC1)N1CCCc2ccccc21 (configuration not stated)	80.3% (inactive)	84.5% (inactive)	-6.77% (inactive)	91.2	84.5	1.33% (inactive)	-3.65% (inactive)
